This is an account of results in ChEMBL document CHEMBL1126317, “2-(aminoalkyl)-5-nitropyrazolo[3,4,5-kl]acridines, a new class of anticancer agents” (1992).

SMILES strings stand for the structures.

For one assay, the system named is L1210. In words: In vitro antitumor activity against L1210 leukemia cell line. The format is functional. Conditions: Mus musculus, read-out: ID50 (the source's name).
The test system of assay [1] is Mus musculus. As to the kind of experiment: In vivo antitumor activity of the compound(ip, 25 mg/kg for 5 days) against CD2F1 mice implanted intraperitoneally with P388 leukemia cells. The format is functional. Conditions: route intraperitoneal.
Another assay has as its system HCT-8. As to the kind of experiment: In vitro antitumor activity against HCT-8 colon cancer cell line. The format is functional. Conditions: Homo sapiens, read-out: ID50 (the source's name).
Assay [2] in a line: Ratio of the ID50's showing antitumor activity against HCT-8 and L1210 leukemia cell lines. The format is functional. The method in brief:
(§1)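 Ratio taken as ID50 in HCT-8 cells divided by ID50 in L1210 cells, both ID50s expressed as molar concentrations.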

In assay [3] the test system is Mus musculus. As to the kind of experiment: In vivo antitumor activity of the compound(ip, 12.5 mg/kg for 5 days) against CD2F1 mice implanted intraperitoneally with P388 leukemia cells; Day 30 survivors=2/6. The format is functional. The settings on record: route intraperitoneal.
For assay [4], the system named is Mus musculus. In words: In vivo antitumor activity of the compound(ip, 12.5 mg/kg for 5 days) against CD2F1 mice implanted intraperitoneally with P388 leukemia cells. The format is functional. Conditions: route intraperitoneal.
The test system of assay [5] is Mus musculus. As to the kind of experiment: In vivo antitumor activity of the compound(ip, 3 mg/kg for 5 days) against CD2F1 mice implanted intraperitoneally with P388 leukemia cells. The class given is functional. Conditions: route intraperitoneal.
Assay [6] can be described thus: Ratio of the ID50's showing antitumor activity against HCT-8 and L1210 leukemia cell lines. The class given is functional. The essentials: as §1
Assay [7] relates to Mus musculus. As to the kind of experiment: In vivo antitumor activity of the compound(ip, 25 mg/kg for 5 days) against CD2F1 mice implanted intraperitoneally with P388 leukemia cells. Conditions: route intraperitoneal.
Assay [8] concerns Mus musculus. In words: In vivo antitumor activity of the compound(ip, 25 mg/kg for 5 days) against CD2F1 mice implanted intraperitoneally with P388 leukemia cells; Day 30 survivors=1/6. The settings on record: route intraperitoneal.
Assay [9] relates to Mus musculus. As to the kind of experiment: In vivo antitumor activity of the compound(ip, 25 mg/kg for 5 days) against CD2F1 mice implanted intraperitoneally with P388 leukemia cells; Day 30 survivors=1/6. Conditions: route intraperitoneal. The format is functional.
Assay [10] deals with Mus musculus. As to the kind of experiment: In vivo antitumor activity of the compound(ip, 12.5 mg/kg for 5 days) against CD2F1 mice implanted intraperitoneally with P388 leukemia cells; Day 30 survivors=3/6. The format is functional. Conditions: route intraperitoneal.
Assay [11] relates to Mus musculus. As to the kind of experiment: In vivo antitumor activity of the compound(ip, 3.12 mg/kg for 5 days) against CD2F1 mice implanted intraperitoneally with P388 leukemia cells; Day 30 survivors=1/6. Conditions: route intraperitoneal. The class given is functional.
Assay [12] concerns Mus musculus. As to the kind of experiment: In vivo antitumor activity of the compound(ip, 3.12 mg/kg for 5 days) against CD2F1 mice implanted intraperitoneally with P388 leukemia cells. The class given is functional. Conditions: route intraperitoneal.
The subject of assay [13] is Mus musculus. In words: In vivo antitumor activity of the compound(ip, 6.25 mg/kg for 5 days) against CD2F1 mice implanted intraperitoneally with P388 leukemia cells; Day 30 survivors=6/6. The format is functional. Conditions: route intraperitoneal.
Assay [14] has as its system Mus musculus. In words: In vivo antitumor activity of the compound(ip, 6.25 mg/kg for 5 days) against CD2F1 mice implanted intraperitoneally with P388 leukemia cells. The settings on record: route intraperitoneal. The class given is functional.
Assay [15] deals with Mus musculus. As to the kind of experiment: In vivo antitumor activity of the compound(ip, 6.25 mg/kg for 5 days) against CD2F1 mice implanted intraperitoneally with P388 leukemia cells; Day 30 survivors=5/6. The class given is functional. Conditions: route intraperitoneal.
Assay [16] concerns Mus musculus. As to the kind of experiment: In vivo antitumor activity of the compound(ip, 6 mg/kg for 5 days) against CD2F1 mice implanted intraperitoneally with P388 leukemia cells; Day 30 survivors=1/6. The format is functional. Conditions: route intraperitoneal.
For assay [17], the system named is Mus musculus. As to the kind of experiment: In vivo antitumor activity of the compound(ip, 6 mg/kg for 5 days) against CD2F1 mice implanted intraperitoneally with P388 leukemia cells. The format is functional. The settings on record: route intraperitoneal.
Assay [18] deals with Mus musculus. As to the kind of experiment: In vivo antitumor activity of the compound(ip, 3.12 mg/kg for 5 days) against CD2F1 mice implanted intraperitoneally with P388 leukemia cells; Day 30 survivors=4/6. The class given is functional. Conditions: route intraperitoneal.

Broadly, the T/C is the ratio of treated to control. As for `CCN(CC)CCN1Nc2c3cc(OC)ccc3nc3c([N+](=O)[O-])ccc1c23.CS(=O)(=O)O`, the values for the IC50 in the assay with L1210 and with HCT-8 were 470 nM and 120 nM, respectively. The T/C in the assay with Mus musculus [1] was determined as 242%. Further, the Ratio in assay [2] amounted to 0.26.
As for `CCN(CC)CCN1Nc2c3cc(O[Si](C)(C)C(C)(C)C)ccc3nc3c([N+](=O)[O-])ccc1c23.CS(=O)(=O)O`, in the assay with L1210, the IC50 came out at 1.7 nM. Moreover, the Activity with Mus musculus [3] is 2. For the same compound, the T/C with Mus musculus [4] was determined as 228%.
Turning to `CCN(CC)CCN1Nc2c3cc(O)ccc3nc3c([N+](=O)[O-])ccc1c23.CS(=O)(=O)O`, the values for the IC50 with L1210 and with HCT-8 were 2 nM and 13 nM, respectively. Moreover, the T/C in the assay with Mus musculus [5] is listed as 180%. The Ratio in assay [6] is given as 6.5.
On to `C=CCOc1ccc2nc3c([N+](=O)[O-])ccc4c3c(c2c1)NN4CCN(CC)CC.CS(=O)(=O)O`, for which the IC50 in the assay with L1210 is 580 nM. The compound further came in with a T/C in the assay with Mus musculus [7] of 258%. Also, in the assay on Mus musculus [8], the Activity worked out at 1.
On to `CCN(CC)CCN1Nc2c3cc(N(C)C)ccc3nc3c([N+](=O)[O-])ccc1c23.CS(=O)(=O)O`, for which the IC50 in the assay with L1210 was 900 nM. For the same compound, the Activity in the assay with Mus musculus [9] amounted to 1. Besides, in the assay on Mus musculus [1], the T/C was found to be 178%.
In the case of `CCN(CC)CCN1Nc2c3c(Cl)c(OC)ccc3nc3c([N+](=O)[O-])ccc1c23.CS(=O)(=O)O`, in the assay with L1210, the IC50 stood at 61 nM. The compound further registered an Activity with Mus musculus [10] of 3. Further, the T/C in the assay on Mus musculus [4] is on record as 230%.
With `CC(=O)Oc1ccc2c(c1)-c1nn(CCN3CCCC3)c3ccc([N+](=O)[O-])c(c13)N2.CS(=O)(=O)O`, the IC50 with L1210 is 2.2 nM. This compound also displayed an Activity in the assay on Mus musculus [11] of 1. The same compound displayed a T/C with Mus musculus [12] of 236%.
Consider `CS(=O)(=O)O.O=[N+]([O-])c1ccc2c3c(c4cc(O)ccc4nc13)NN2CCNCCO`, for which, in the assay with L1210, the IC50 stood at 4.8 nM. The Activity with Mus musculus [13] worked out at 6. The compound further had a T/C in the assay on Mus musculus [14] of 275%.
Regarding `CCN(CC)CCN1Nc2c3cc(OC(=O)C(C)(C)C)ccc3nc3c([N+](=O)[O-])ccc1c23.CS(=O)(=O)O`, the results for the IC50 in the assay with L1210 and with HCT-8 were 1 nM and 9.7 nM, respectively. For the same compound, the Activity with Mus musculus [15] came out at 5. In the assay on Mus musculus [14], this compound showed a T/C of 283%. The Ratio in assay [6] is reported as 0.97.
As to `CCN(CC)CCN1Nc2c3c(Cl)c(O)ccc3nc3c([N+](=O)[O-])ccc1c23.CS(=O)(=O)O`, the IC50 with L1210 was 0.39 nM. The same compound registered an Activity in the assay on Mus musculus [16] of 1. The compound also yielded a T/C in the assay with Mus musculus [17] of 196%.
Consider `CCN(CC)CCN1Nc2c3cc(OC(C)=O)ccc3nc3c([N+](=O)[O-])ccc1c23.CS(=O)(=O)O`, for which the IC50 in the assay with L1210 was found to be 3.8 nM; in the assay with HCT-8, 5.3 nM. The Activity in the assay on Mus musculus [18] is 4. The T/C in the assay on Mus musculus [12] came out at 283%. Also, the Ratio in assay [6] was 1.4.
